ChEMBL document CHEMBL3085734, “Indole diterpene alkaloids as novel inhibitors of the Wnt/β-catenin pathway in breast cancer cells” (Eur J Med Chem, 2013)
The source made the active and inactive calls. The calls are words filed in the database; no cut-off is given here.

Legend:
MCF7 = experiment: Antiproliferative activity against human MCF7 cells after 72 hrs by MTT assay; type: functional, cell-based; settings: MCF7, 72 h
Method in brief: (§1)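 Seeding: MCF-7 at 10×10³ and MDA-MB-231 at 8×10³ cells/well, attached overnight. Medium: serum-free RPMI for MCF-7 and RPMI with 5% FBS for MDA-MB-231, with graded compound doses, for 72 h at 37°C. Readout: MTT (1 mg/mL) for 4 h, formazan dissolved in DMSO, absorbance at 570 nm. Cell numbers taken from a standard curve as % survival versus DMSO. IC50 obtained by nonlinear regression. Final DMSO ≤0.2%.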

MDA-MB-231 [1] = experiment: Antiproliferative activity against human MDA-MB-231 cells after 72 hrs by MTT assay; type: functional, cell-based; settings: MDA-MB-231, 72 h; method in brief: as §1
Mus musculus [2] = experiment: Toxicity in CD-1 mouse assessed as incidence of tremor at 19.6 mg/kg, ip measured every 10 to 15 mins for 8 hrs up to day 14; type: organism-based; set-up: dose 19.6 mg/kg, route intraperitoneal; settings: in vivo
Method in brief: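 Male CD-1 mice (18–22 g), housed individually. Compounds given ip in DMSO diluted with saline (DMSO ≤2.0 µL/g). Up-and-Down Procedure per EPA 870.1100: sigma 0.33, starting dose 1.92 mg/kg, changed in 3.2-fold steps by tremor response, range 0.19–19.6 mg/kg. Observed every 10–15 min for 1 h, hourly for 8 h, then daily to day 14. Tremor EC50 calculated with AOT425StatPgm.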

MDA-MB-231 [3] = experiment: Antimigratory activity against human MDA-MB-231 cells after 24 hrs by wound-healing assay; type: functional, cell-based; settings: MDA-MB-231, 24 h
Method in brief: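 Confluent MDA-MB-231 monolayers scratched with a pipette tip, then washed. Compounds added in 0.5% FBS medium, in triplicate, for 24 h. Cells then fixed and stained with Diff-Quick. Cells that migrated into the wound were counted in at least five random fields at 400X.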

MDA-MB-231 [4] = experiment: Antiinvasive activity against human MDA-MB-231 cells at 7.5 to 15 uM after 24 hrs by cultrex BME assay
[5] = target: Calcium-activated potassium channel slo-1 (Caenorhabditis elegans, UniProt Q95V25); experiment: Inhibition of wild type L4 larval stage of Caenorhabditis elegans N2 bristol BK channel assessed as induction of reversal locomotion at 1 uM after 42 hrs
Method in brief: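 30–40 synchronized L1 larvae of wild-type N2 placed on OP50-seeded NGM plates containing 1.0 µM compound or DMSO. Incubated 42 h at 20°C. L4 worms then moved to unseeded NGM and acclimatized 1 min before reversals were counted, at least 10 worms per treatment. slo-1(js379) strain NM1968 served as positive control.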

Mus musculus [6] = experiment: Toxicity in CD-1 mouse assessed as incidence of tremor at 1.92 mg/kg, ip measured every 10 to 15 mins for 8 hrs up to day 14; type: organism-based; set-up: dose 1.92 mg/kg, route intraperitoneal; settings: in vivo
Method in brief: (§2)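 Male CD-1 mice (18–22 g), housed singly 3 days beforehand, given a single i.p. dose of DMSO stock diluted in saline (DMSO ≤2.0 µL/g); vehicle controls. Up-and-Down Procedure per EPA 870.1100 (sigma 0.33): start 1.92 mg/kg, then ×3.2 up or down according to tremor response, range 0.19–19.6 mg/kg. Tremors scored over 14 days; EC50 from AOT425StatPgm.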

Mus musculus [7] = experiment: Toxicity in CD-1 mouse assessed as incidence of tremor at 0.19 mg/kg, ip measured every 10 to 15 mins for 8 hrs up to day 14; type: organism-based; set-up: dose 0.19 mg/kg, route intraperitoneal; settings: in vivo; method in brief: as §2
MDA-MB-231 [8] = experiment: Inhibition of Wnt/beta-catenin signaling pathway in human MDA-MB-231 cells assessed as decrease in expression of beta-catenin level at 48.2 uM after 48 hrs by DAPI staining-based confocal laser scanning microscopy; type: cell-based
Method in brief: (§3)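 MDA-MB-231 cells seeded at 5×10⁴/chamber and attached overnight in 10% FBS. Treated 48 h in 0.5% FBS medium. Cells fixed in −20°C methanol and blocked with 2% BSA-TBST. Stained with anti-total β-catenin (1:300, overnight at 4°C), then Alexa Fluor 594 secondary, with DAPI counterstain. Confocal imaging at 200X; red intensity compared with untreated control. Duplicate chambers, experiments repeated at least three times.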

MDA-MB-231 [9] = experiment: Inhibition of Wnt/beta-catenin signaling pathway in human MDA-MB-231 cells assessed as decrease in expression of beta-catenin level at 19 uM after 48 hrs by DAPI staining-based confocal laser scanning microscopy; type: cell-based
Method in brief: (§4)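 MDA-MB-231 cells, 5 × 10^4 per chamber (2 replicates/group), attached overnight in 10% FBS medium, then treated 48 h in 0.5% FBS medium (final DMSO ≤0.2%). Methanol-fixed at −20 °C, blocked in 2% BSA-TBST, anti-total β-catenin (1:300, overnight 4 °C), Alexa Fluor 594 secondary, DAPI counterstain. Confocal imaging at 200X; red intensity compared with vehicle; ≥3 independent repeats.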

Mus musculus [10] = experiment: Toxicity in CD-1 mouse assessed as incidence of tremor at 0.60 mg/kg, ip measured every 10 to 15 mins for 8 hrs up to day 14; type: organism-based; set-up: dose 0.6 mg/kg, route intraperitoneal; settings: in vivo, 0.6 mg/kg; method in brief: as §2
Mus musculus [11] = experiment: Toxicity in ip dosed CD-1 mouse assessed as incidence of tremor measured every 10 to 15 mins for 8 hrs up to day 14; type: organism-based; method in brief: as §2
[12] = Inhibition of Wnt/beta-catenin signaling pathway in mouse C2C12 cells assessed as induction of nuclear translocation of beta-catenin after 24 hrs by propidium iodide staining-based laser scanning cytometry; type: cell-based; settings: C2C12, 24 h
MDA-MB-231 [13] = experiment: Inhibition of Wnt/beta-catenin signaling pathway in human MDA-MB-231 cells assessed as decrease in expression of beta-catenin level at 8 uM after 48 hrs by DAPI staining-based confocal laser scanning microscopy; type: cell-based; method in brief: as §4
MDA-MB-231 [14] = experiment: Inhibition of Wnt/beta-catenin signaling pathway in human MDA-MB-231 cells assessed as decrease in expression of beta-catenin level at 7.6 uM after 48 hrs by DAPI staining-based confocal laser scanning microscopy; type: cell-based; method in brief: as §3
MDA-MB-231 [15] = experiment: Inhibition of Wnt/beta-catenin signaling pathway in human MDA-MB-231 cells assessed as decrease in expression of beta-catenin level at 9.6 uM after 48 hrs by DAPI staining-based confocal laser scanning microscopy; type: cell-based; method in brief: as §4

Calcium-activated potassium channel slo-1, sequence (Q95V25 whole entry): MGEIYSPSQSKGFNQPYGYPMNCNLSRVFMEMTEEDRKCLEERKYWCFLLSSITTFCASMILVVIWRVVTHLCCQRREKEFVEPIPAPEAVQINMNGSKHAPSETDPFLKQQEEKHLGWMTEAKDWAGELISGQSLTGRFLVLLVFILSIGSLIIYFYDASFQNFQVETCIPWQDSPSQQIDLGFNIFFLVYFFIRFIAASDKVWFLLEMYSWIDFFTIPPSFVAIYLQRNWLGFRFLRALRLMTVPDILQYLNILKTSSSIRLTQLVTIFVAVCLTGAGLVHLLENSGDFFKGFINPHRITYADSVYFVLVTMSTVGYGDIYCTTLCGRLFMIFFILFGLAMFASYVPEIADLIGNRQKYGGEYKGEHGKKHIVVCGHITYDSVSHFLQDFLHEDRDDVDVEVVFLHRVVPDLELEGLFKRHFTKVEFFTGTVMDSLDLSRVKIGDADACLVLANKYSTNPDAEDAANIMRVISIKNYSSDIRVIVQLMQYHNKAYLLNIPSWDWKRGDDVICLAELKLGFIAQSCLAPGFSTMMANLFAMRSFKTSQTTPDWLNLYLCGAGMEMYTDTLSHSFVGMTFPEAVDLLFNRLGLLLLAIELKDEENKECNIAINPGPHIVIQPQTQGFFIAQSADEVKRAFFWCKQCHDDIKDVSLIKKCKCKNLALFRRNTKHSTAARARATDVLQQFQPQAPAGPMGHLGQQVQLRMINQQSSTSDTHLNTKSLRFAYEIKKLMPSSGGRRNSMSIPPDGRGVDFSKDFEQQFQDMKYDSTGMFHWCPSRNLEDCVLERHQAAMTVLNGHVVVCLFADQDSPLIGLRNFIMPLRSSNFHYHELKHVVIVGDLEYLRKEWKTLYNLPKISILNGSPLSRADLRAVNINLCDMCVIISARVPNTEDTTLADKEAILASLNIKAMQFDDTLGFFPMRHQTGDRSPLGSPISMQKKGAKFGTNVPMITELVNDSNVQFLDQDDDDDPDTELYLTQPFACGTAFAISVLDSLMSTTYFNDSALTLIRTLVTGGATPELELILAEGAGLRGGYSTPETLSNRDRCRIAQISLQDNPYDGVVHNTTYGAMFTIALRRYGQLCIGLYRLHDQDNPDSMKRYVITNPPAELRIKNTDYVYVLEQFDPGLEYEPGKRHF

Structure (SMILES)	IC50 (MCF7) [µM]	IC50 (MDA-MB-231 [1]) [µM]	IC50 (MDA-MB-231 [3]) [µM]	inhibition (INH) [5]	Activity (MDA-MB-231 [4])	further results
C=C(C)[C@H]1O[C@H]2CC[C@@]3(C)[C@@](O)(CC[C@H]4[C@@H]5OC(C)(C)[C@@H]6C[C@@H]7C(=C)Cc8c(Cl)cc9c(c5c(n9Cc5cccc(OC)c5)[C@@]43C)c8[C@@]76O)[C@]23O[C@@H]3[C@H]1OCc1cccc(OC)c1	> 50	> 50	> 50		Active	
C=C(C)[C@H]1O[C@H]2CC[C@@]3(C)[C@@](O)(CC[C@H]4[C@@H]5OC(C)(C)[C@@H]6C[C@@H]7C(=C)Cc8c(Cl)cc9[nH]c(c5c9c8[C@@]76OO)[C@@]43C)[C@]23O[C@@H]3[C@H]1O	> 50	> 50	> 50		Active	
C=C(C)[C@H]1O[C@H]2CC[C@@]3(C)[C@@](O)(CC[C@H]4[C@@H]5OC(C)(C)[C@H]6C[C@@H]7C(=C)Cc8c(Cl)cc9[nH]c(c5c9c8[C@@]76O)[C@@]43C)[C@]23O[C@@H]3[C@H]1O [PENITREM A]				Active		Activity (Mus musculus [6]): Toxic; Activity (Mus musculus [7]): Non-toxic
CC(C)=CCC[C@]1(C)[C@@H](O)CC[C@@]2(C)[C@H]1CC[C@H]1Cc3c([nH]c4ccccc34)[C@@]12C [EMINDOLE SB]				Not Active		inhibition (MDA-MB-231 [9]): Active
C=C(C)[C@H]1O[C@H]2CC[C@@]3(C)[C@@](O)(CC[C@H]4[C@@H]5OC(C)(C)[C@@H]6C[C@@H]7C(=C)Cc8c(Cl)cc9[nH]c(c5c9c8[C@@]76O)[C@@]43C)[C@]23O[C@@H]3[C@H]1OC	22.7	> 50	> 50		Active	
C=C1Cc2c(Br)cc3[nH]c4c5c3c2[C@H]2[C@@H]1C[C@H]2C(C)(C)O[C@H]5[C@@H]1CC[C@@]2(O)[C@@]35O[C@@H]3[C@@H](O)[C@@H](C(=C)C)O[C@H]5CC[C@]2(C)[C@@]41C						Activity (Mus musculus [2]): Toxic; Activity (Mus musculus [10]): Non-toxic; EC50 (Mus musculus [11]): 3.43 mg/kg
C=C(C)[C@H]1O[C@H]2CC[C@@]3(C)[C@@](O)(CC[C@H]4[C@@H]5OC(C)(C)[C@H]6C[C@@H]7C(=C)Cc8c(Cl)cc9[nH]c(c5c9c8[C@@]76O)[C@@]43C)[C@@]23O[C@H]3[C@H]1O [PENITREM A]	11.9	9.8	8.7		Active	EC50 [12]: 0.98 µM; inhibition (MDA-MB-231 [13]): Active
CC(C)(O)[C@@H]1CC[C@]2(C)[C@H](CC[C@@]3(C)[C@H]2CC[C@H]2Cc4c([nH]c5ccccc45)[C@@]23C)O1 [PASPALINE]				Not Active		inhibition (MDA-MB-231 [14]): Active
C=C(C)[C@H]1O[C@H]2CC[C@@]3(C)[C@@](O)(CC[C@H]4[C@@H]5OC(C)(C)[C@@H]6C[C@@H]7C(=C)Cc8c(Br)cc9[nH]c(c5c9c8[C@@]76O)[C@@]43C)[C@]23O[C@@H]3[C@H]1O				Not Active		Activity (Mus musculus [6]): Toxic; inhibition (MDA-MB-231 [15]): Active; Activity (Mus musculus [7]): Non-toxic; Activity (Mus musculus [10]): Toxic; EC50 (Mus musculus [11]): 0.32 mg/kg

Further lines, with some results ahead:

IC50 (MCF7) [µM]	IC50 (MDA-MB-231 [1]) [µM]	IC50 (MDA-MB-231 [3]) [µM]	inhibition (INH) [5]	Structure (SMILES)	Activity (MDA-MB-231 [4])	further results
> 50	13.8	> 50	Not Active	C=C(C)[C@H]1O[C@H]2CC[C@@]3(C)[C@@](O)(CC[C@H]4[C@@H]5OC(C)(C)[C@@H]6C[C@@H]7C(=C)Cc8c(Cl)cc9[nH]c(c5c9c8[C@@]76O)[C@@]43C)[C@]23O[C@@H]3[C@H]1OC(=O)c1ccccc1	Active	Activity (Mus musculus [2]): ND(Insoluble)
13.3	43.8	48.2	Not Active	C=C1Cc2c(Cl)cc3[nH]c4c5c3c2[C@@]2(O)[C@@H]1C[C@H]2C(C)(C)O[C@H]5[C@@H]1CC[C@@]2(O)[C@@]35O[C@@H]3[C@H](O)O[C@H]5CC[C@]2(C)[C@@]41C	Active	Activity (Mus musculus [2]): ND(Insoluble); inhibition (MDA-MB-231 [8]): Active
> 50	> 50	> 50	Not Active	C=C(C)[C@H]1O[C@H]2CC[C@@]3(C)[C@@](O)(CC[C@H]4[C@@H]5OC(C)(C)[C@@H]6C[C@@H]7C(=C)Cc8c(Cl)cc9c(c5c(n9C)[C@@]43C)c8[C@@]76O)[C@]23O[C@@H]3[C@H]1OC	Active	Activity (Mus musculus [2]): ND(Insoluble)
	> 50	> 50		C=C(C)[C@H]1O[C@H]2CC[C@@]3(C)[C@@](O)(CC[C@H]4[C@@H]5OC(C)(C)[C@@H]6C[C@@H]7C(=C)Cc8c(Cl)cc9c(c5c(n9C)[C@@]43C)c8[C@@]76O)[C@]23O[C@@H]3[C@H]1O	Active	
32.3	10	> 50		C=C1Cc2c(Cl)cc3[nH]c4c5c3c2[C@@]2(O)[C@@H]1C[C@H]2C(C)(C)O[C@H]5[C@@H]1CC[C@@]2(O)[C@@]35O[C@@H]3[C@@](O)(/C=C(/C)COC(C)=O)O[C@H]5CC[C@]2(C)[C@@]41C		
> 50	> 50	> 50		C=C(C)[C@H]1O[C@H]2CC[C@@]3(C)[C@@](O)(CC[C@H]4[C@@H]5OC(C)(C)[C@@H]6C[C@@H]7C(=C)Cc8c(Cl)cc9[nH]c(c5c9c8[C@@]76O)[C@@]43C)[C@]23O[C@@H]3[C@H]1OCc1ccccc1		
